Measurements collected from several papers.
Lines come from different studies, so protocols differ.
Target: Serine/threonine-protein kinase DCLK2 (DCLK2, Homo sapiens, UniProt Q8N568)
One construct used (Q8N568 1-766): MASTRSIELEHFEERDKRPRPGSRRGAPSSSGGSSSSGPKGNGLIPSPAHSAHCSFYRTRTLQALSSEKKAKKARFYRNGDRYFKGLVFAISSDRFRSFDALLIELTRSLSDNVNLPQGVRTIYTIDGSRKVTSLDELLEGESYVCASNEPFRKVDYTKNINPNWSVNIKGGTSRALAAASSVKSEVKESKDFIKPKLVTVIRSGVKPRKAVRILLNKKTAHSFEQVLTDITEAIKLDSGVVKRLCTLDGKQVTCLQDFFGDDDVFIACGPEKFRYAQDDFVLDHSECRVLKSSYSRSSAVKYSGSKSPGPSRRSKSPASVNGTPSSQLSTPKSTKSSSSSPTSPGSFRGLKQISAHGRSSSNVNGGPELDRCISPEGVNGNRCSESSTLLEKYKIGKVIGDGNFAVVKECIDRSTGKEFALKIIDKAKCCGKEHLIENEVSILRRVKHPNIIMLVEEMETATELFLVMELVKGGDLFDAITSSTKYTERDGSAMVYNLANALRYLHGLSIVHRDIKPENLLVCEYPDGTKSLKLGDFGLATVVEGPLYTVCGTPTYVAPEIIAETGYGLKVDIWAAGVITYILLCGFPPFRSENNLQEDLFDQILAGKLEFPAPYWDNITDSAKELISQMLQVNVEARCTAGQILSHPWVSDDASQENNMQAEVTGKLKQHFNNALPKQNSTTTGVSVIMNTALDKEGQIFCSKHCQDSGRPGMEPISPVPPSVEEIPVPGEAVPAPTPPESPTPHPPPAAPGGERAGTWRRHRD

O=c1[nH]c2ccccc2n1C1CCN(Cc2ccc(-c3[nH]c4cc5ncnc5cc4nc3-c3ccccc3)cc2)CC1 — remaining signal (cell-free assay; 0.5 µM): 107%
COc1cc(Nc2ncc(F)c(Nc3ccc4c(n3)NC(=O)C(C)(C)O4)n2)cc(OC)c1OC — inhibition (binding; competition with immobilised ligand; 10 µM): 36%
CC(C)(C)c1cc(C=C(C#N)C#N)cc(Br)c1O — remaining activity (enzyme activity; inhibitor; 0.5 µM): 109%
Cn1cc(-c2cccc(N3CCc4c(sc5c4CC(C)(C)C5)C3=O)c2CO)cc(Nc2ccncn2)c1=O — inhibition (enzyme activity; inhibitor; 1 µM): 3%
COc1ncccc1-c1cnn2ccc(N3CCN(C(=O)OC(C)C)CC3)nc12 — remaining binding (binding; competition with immobilised ligand; 1 µM): 100%
Cc1nn(C)cc1-c1nc2c(N3CCN(Cc4ccc(Cl)cc4)CC3)c(Cl)cnc2[nH]1 — remaining binding (binding; competition with immobilised ligand; 1 µM): 100%
N#CC1(c2ccccn2)CCN(Cc2cc(C(=O)O)c(=O)n3ccccc23)CC1 — remaining binding (cell-free assay; competition with immobilised ligand; 1 µM): 100%
Cn1cc(-c2cc(F)cc(N3CCn4c(cc5c4CCCC5)C3=O)c2CO)cc(Nc2ccc(N3CCN(C4COC4)CC3)cn2)c1=O — inhibition (enzyme activity; inhibitor; 0.1 µM): 10%
Cn1cncc1[C@@](O)(COc1ccc(C#N)cc1-c1ccc(OC(F)(F)F)cc1)c1ccc(C#N)cc1 — remaining binding (cell-free assay; competition with immobilised ligand; 1 µM): 100%
Nc1ncc(-c2nc(N3CCOCC3)nc(N3CCOCC3)n2)c(C(F)F)n1 — remaining binding (binding; competition with immobilised ligand; 10 µM): 86%
